Laboratory results as given in ChEMBL document CHEMBL5223075, “Discovery of thienothiazolocarboxamide analogues as novel anti-tubercular agent” (Bioorg Med Chem, 2020).
pIC50: −log10 of the molar value. Values after ≈ are worked out from the molar mass of the structure shown.

How the values were obtained:
[1] = Solubility of the compound at pH 7.4; assay type: physicochemical; conditions: buffer
[2] = test system: Mycobacterium tuberculosis; assay: Antitubercular activity against Mycobacterium tuberculosis H37Rv ATCC 27294 expressing the green fluorescence protein assessed as inhibition of bacterial growth by measuring GFP fluorescence incubated for 5 days by fluorescence based plate reader analysis; assay type: functional, organism-based; conditions: H37Rv ATCC 27294, 120 h
In short: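 H37Rv-GFP was grown 14 days in 7H9/OADC/Tween/glycerol/hygromycin, washed, and seeded at ~3×10^6 CFU/mL. Compounds were given as 10-point 2-fold series starting at 20 or 1 µM, in 1% DMSO final. Plates ran 5 days at 37°C, 5% CO2, with rifampicin 1 µg/mL as positive control. GFP fluorescence was read and IC50 taken from a 4-parameter sigmoid fit.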

[3] = Metabolic stability in mouse liver microsome assessed as phase I mediated metabolite formation by measuring half-life; assay type: ADME; conditions: microsomes
[4] = Metabolic stability in human liver microsome assessed as phase I mediated metabolite formation by measuring half-life; assay type: ADME; conditions: microsomes
[5] = test system: Mycobacterium tuberculosis; assay: Antitubercular activity against Mycobacterium tuberculosis H37Rv ATCC 27294 expressing the green fluorescence protein infected in mouse RAW264.7 cells assessed as inhibition of bacterial growth pre-infected with cell followed by compound addition and measured after 5 days by Hoechst 33342 staining based analysis; assay type: functional, organism-based; conditions: H37Rv ATCC 27294, RAW264.7, 120 h
In short: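 RAW 264.7 cells, passages 2-9, were infected with washed H37Rv-GFP at MOI 20 for 2 h at 37°C with shaking. Cells were washed and plated at 20,000/well over 2-fold compound dilutions for 5 days. Nuclei were stained with 5 µM Hoechst (final) and 3 fields/well imaged. Four parameters (cell count, bacterial area, area per infected cell, infected-cell ratio) were each fitted by 4-parameter sigmoid, and the IC50s averaged.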

[6] = Solubility of the compound at pH 2.1; assay type: physicochemical; conditions: buffer

For `Cc1nc2cc(NC(=O)c3cc4sc(NCCN5CCOCC5)nc4s3)ccc2o1`, which solubility [1] is on record?
The solubility was 2.1 µg/mL (≈ 4.73 µM).

What about the pIC50 [2] of the same compound?
Its pIC50 is 5.87.

What about the t1/2 [3] of the same compound?
Its t1/2 is greater than 60 min.

What about the t1/2 [4] of the same compound?
Its t1/2 is greater than 60 min.

What about the pIC50 [5] of the same compound?
Its pIC50 is 6.33.

And the solubility [6]?
The solubility was 37.1 µg/mL (≈ 83.6 µM).

With `Cc1nc2cc(NC(=O)c3cc4sc(N5CCC(CO)CC5)nc4s3)ccc2o1` as the compound, how does the pIC50 [2] read?
The pIC50 was 6.30.

What about the pIC50 [5] of the same compound?
Its pIC50 is 6.64.

With `COc1cc(NC(=O)c2cc3sc(N4CCCCC4)nc3s2)cc(OC)c1` as the compound, how does the pIC50 [2] read?
The pIC50 was less than 4.70.

And the t1/2 [3]?
The t1/2 was 33.6 min.

What about the t1/2 [4] of the same compound?
Its t1/2 is 24.5 min.

What about the pIC50 [5] of the same compound?
Its pIC50 is less than 4.70.

With `Cc1nc2cc(NC(=O)c3cc4sc(N5CC(C)OC(C)C5)nc4s3)ccc2o1` (stereo not given) as the compound, how does the pIC50 [2] read?
Its pIC50 is 5.96.

And the pIC50 [5]?
Its pIC50 is 6.60.

With `Cc1nc2cc(NC(=O)c3cc4sc(N(C)CCO)nc4s3)ccc2o1` as the compound, how does the solubility [1] read?
Its solubility is 4.5 µg/mL (≈ 11.6 µM).

What about the pIC50 [2] of the same compound?
Its pIC50 is 6.06.

What about the t1/2 [3] of the same compound?
Its t1/2 is 37.7 min.

And the t1/2 [4]?
The t1/2 was greater than 60 min.

What about the pIC50 [5] of the same compound?
Its pIC50 is 5.89.

And the solubility [6]?
The solubility was 20.6 µg/mL (≈ 53 µM).

With `COc1ccc(N(C)C(=O)c2cc3sc(N4CCCCC4)nc3s2)cc1` as the compound, how does the pIC50 [2] read?
Its pIC50 is less than 4.70.

What about the pIC50 [5] of the same compound?
The pIC50 was less than 4.70.

What does the source list for `COc1ccc(NC(=O)c2cc3sc(N4CCN(C)CC4)nc3s2)cc1`?
pIC50 [2]: 5.89; pIC50 [5]: 6.96

Which results are given for `NNC(=O)c1ccncc1` [ISONIAZID]?
pIC50 [2]: 6.40; pIC50 [5]: 6.46

With `CO[C@H]1/C=C/O[C@@]2(C)Oc3c(C)c(O)c4c(O)c(c(/C=N/N5CCN(C)CC5)c(O)c4c3C2=O)NC(=O)/C(C)=C\C=C\[C@H](C)[C@H](O)[C@@H](C)[C@@H](O)[C@@H](C)[C@H](OC(C)=O)[C@@H]1C` [RIFAMPIN] as the compound, how does the pIC50 [2] read?
Its pIC50 is 8.00.

What about the pIC50 [5] of the same compound?
Its pIC50 is 7.22.

With `O=C(Nc1ccc(-c2ccc(F)cc2)cn1)c1cc2sc(NCCN3CCOCC3)nc2s1` as the compound, how does the solubility [1] read?
Its solubility is 0.56 µg/mL (≈ 1.16 µM).

What about the pIC50 [2] of the same compound?
The pIC50 was 5.33.

And the pIC50 [5]?
Its pIC50 is 6.44.

And the solubility [6]?
The solubility was 44.2 µg/mL (≈ 91.4 µM).

With `Cc1ccc(-c2ccc(NC(=O)c3cc4sc(NCCN5CCOCC5)nc4s3)cc2)nc1` as the compound, how does the solubility [1] read?
The solubility was 1.3 µg/mL (≈ 2.71 µM).

What about the pIC50 [2] of the same compound?
The pIC50 was 5.87.

And the t1/2 [3]?
Its t1/2 is 27.1 min.

And the t1/2 [4]?
Its t1/2 is 20.9 min.

And the pIC50 [5]?
Its pIC50 is 6.51.

And the solubility [6]?
The solubility was 52.3 µg/mL (≈ 109 µM).

For `O=C(Nc1ccc(-c2ccc(Cl)cn2)cc1)c1cc2sc(NCCN3CCOCC3)nc2s1`, which solubility [1] is on record?
The solubility was 0.2 µg/mL (≈ 0.4 µM).

What about the pIC50 [2] of the same compound?
Its pIC50 is 5.49.

And the pIC50 [5]?
Its pIC50 is 6.68.

And the solubility [6]?
The solubility was 43.4 µg/mL (≈ 86.8 µM).

Which results are given for `COc1ccc(NC(=O)c2cc3sc(N(C)C)nc3s2)cc1`?
pIC50 [2]: 5.80; pIC50 [5]: 6.57

Which results are given for `O=C(Nc1ccc(O)cc1)c1cc2sc(N3CCCCC3)nc2s1`?
pIC50 [2]: 5.32; pIC50 [5]: 5.56

For `O=C(Nc1ccc(-c2ccc(F)cc2)nc1)c1cc2sc(NCCN3CCOCC3)nc2s1`, which solubility [1] is on record?
Its solubility is 0.57 µg/mL (≈ 1.18 µM).

What about the pIC50 [2] of the same compound?
Its pIC50 is 5.34.

What about the pIC50 [5] of the same compound?
Its pIC50 is 6.43.

What about the solubility [6] of the same compound?
Its solubility is greater than 50 µg/mL.
